Article PMC4474499 (Science Advances, 2015)

Experiments:
HEK-Blue hTLR2 cells = experiment: MTT cell viability assay in HEK-Blue hTLR2 cells; assay type: cell-based, human; details: up to 100 μM, 24 h
Method in brief: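 HEK-Blue hTLR2 cells, 40,000/well in DMEM/10% FBS, grown 24 h at 37°C, 5% CO2. Medium then replaced by Opti-MEM (0.5% FBS, non-essential amino acids) with compounds at 0–100 μM for 24 h. MTT added for 4 h; formazan dissolved in DMSO; A560 read. Cytotoxicity % = 1 − (sample − blank)/(control − blank), ×100.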

human TLR1/2 = human TLR1/2 (Homo sapiens, UniProt O60603+Q15399); experiment: Competition binding ELISA assay with biotin-labeled Pam3CSK4; details: 50 nM (100 ng/ml) Biotin-Pam3, 0 to 7 μM CU-T12-9
Sequence of human TLR1/2 (Q15399 25-580 limits assumed): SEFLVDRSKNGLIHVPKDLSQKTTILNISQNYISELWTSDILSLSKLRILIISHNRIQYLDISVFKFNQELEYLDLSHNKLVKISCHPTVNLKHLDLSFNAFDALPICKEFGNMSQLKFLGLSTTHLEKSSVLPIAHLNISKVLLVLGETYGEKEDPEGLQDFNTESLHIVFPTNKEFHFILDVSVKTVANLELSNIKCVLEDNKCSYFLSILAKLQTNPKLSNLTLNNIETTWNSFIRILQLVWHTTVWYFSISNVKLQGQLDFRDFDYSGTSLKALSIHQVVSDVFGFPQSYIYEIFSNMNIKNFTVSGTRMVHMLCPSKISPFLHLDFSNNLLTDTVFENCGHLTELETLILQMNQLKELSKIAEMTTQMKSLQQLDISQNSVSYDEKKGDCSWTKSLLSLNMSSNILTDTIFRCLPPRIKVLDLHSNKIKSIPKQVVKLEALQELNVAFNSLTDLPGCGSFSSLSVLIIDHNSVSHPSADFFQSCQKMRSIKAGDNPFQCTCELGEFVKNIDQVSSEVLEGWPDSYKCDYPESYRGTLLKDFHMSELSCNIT
Sequence of human TLR1/2 (O60603 21-588 limits assumed): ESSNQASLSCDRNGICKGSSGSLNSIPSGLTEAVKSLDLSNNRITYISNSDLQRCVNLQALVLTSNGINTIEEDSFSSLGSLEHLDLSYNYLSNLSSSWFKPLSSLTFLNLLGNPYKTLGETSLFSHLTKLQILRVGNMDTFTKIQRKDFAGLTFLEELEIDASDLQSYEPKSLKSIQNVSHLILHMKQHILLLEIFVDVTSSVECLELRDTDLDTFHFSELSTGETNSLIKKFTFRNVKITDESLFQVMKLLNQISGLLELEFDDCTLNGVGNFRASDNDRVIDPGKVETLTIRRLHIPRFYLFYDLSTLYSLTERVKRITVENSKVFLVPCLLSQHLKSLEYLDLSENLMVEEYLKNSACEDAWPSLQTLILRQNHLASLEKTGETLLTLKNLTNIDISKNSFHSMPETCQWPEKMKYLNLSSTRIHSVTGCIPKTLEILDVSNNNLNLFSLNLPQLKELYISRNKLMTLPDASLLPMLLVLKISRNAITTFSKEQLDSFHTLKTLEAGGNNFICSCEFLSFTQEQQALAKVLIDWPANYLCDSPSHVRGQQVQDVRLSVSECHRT
Method in brief: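 Human TLR1 (5 μg/ml) plus TLR2 (4 μg/ml), or BSA, coated in 0.1 M acetate pH 5.0 overnight at 4°C. Blocked with 5% BSA 1 h. Biotin-Pam3CSK4 with or without test compound, 1 h RT. Then streptavidin-HRP (1:2000) 1 h, TMB 10–30 min, stopped with 1 M H3PO4. A450 read, 620 nm reference. Signal at zero compound set as 100%.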

hTLR1 and hTLR2 = hTLR1 and hTLR2 (Homo sapiens, UniProt O60603+Q15399); experiment: SEC-LS assay of TLR1/2 heterodimer formation; assay type: biochemical; details: CU-T12-9 0 to 40 μM or Pam3CSK4 260 nM (400 ng/ml)
Sequence of hTLR1 and hTLR2 (Q15399 25-580 limits assumed): as the sequence (Q15399 25-580 limits assumed) above
Sequence of hTLR1 and hTLR2 (O60603 21-588 limits assumed): as the sequence (O60603 21-588 limits assumed) above
Method in brief: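 Human TLR2 in PBS pH 7.4 preincubated 2 h at RT with test compound or Pam3CSK4. Equimolar hTLR1 then added (final about 10 μM each) for 2 h at 37°C. Both proteins were baculovirus/insect-cell products. Samples filtered (0.1 μm) and run on size-exclusion column in PBS at 1 ml/min. Detection by in-line multi-angle light scattering, refractive index and UV.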

human TLR8 = target: T1, human TLR8 (Homo sapiens, UniProt Q9NR97); experiment: SEAP reporter gene detection assay in HEK-Blue TLR8 cells; assay type: cell-based; details: 0 to 20 μM, 24 hours
T1 sequence (Q9NR97 27-1041): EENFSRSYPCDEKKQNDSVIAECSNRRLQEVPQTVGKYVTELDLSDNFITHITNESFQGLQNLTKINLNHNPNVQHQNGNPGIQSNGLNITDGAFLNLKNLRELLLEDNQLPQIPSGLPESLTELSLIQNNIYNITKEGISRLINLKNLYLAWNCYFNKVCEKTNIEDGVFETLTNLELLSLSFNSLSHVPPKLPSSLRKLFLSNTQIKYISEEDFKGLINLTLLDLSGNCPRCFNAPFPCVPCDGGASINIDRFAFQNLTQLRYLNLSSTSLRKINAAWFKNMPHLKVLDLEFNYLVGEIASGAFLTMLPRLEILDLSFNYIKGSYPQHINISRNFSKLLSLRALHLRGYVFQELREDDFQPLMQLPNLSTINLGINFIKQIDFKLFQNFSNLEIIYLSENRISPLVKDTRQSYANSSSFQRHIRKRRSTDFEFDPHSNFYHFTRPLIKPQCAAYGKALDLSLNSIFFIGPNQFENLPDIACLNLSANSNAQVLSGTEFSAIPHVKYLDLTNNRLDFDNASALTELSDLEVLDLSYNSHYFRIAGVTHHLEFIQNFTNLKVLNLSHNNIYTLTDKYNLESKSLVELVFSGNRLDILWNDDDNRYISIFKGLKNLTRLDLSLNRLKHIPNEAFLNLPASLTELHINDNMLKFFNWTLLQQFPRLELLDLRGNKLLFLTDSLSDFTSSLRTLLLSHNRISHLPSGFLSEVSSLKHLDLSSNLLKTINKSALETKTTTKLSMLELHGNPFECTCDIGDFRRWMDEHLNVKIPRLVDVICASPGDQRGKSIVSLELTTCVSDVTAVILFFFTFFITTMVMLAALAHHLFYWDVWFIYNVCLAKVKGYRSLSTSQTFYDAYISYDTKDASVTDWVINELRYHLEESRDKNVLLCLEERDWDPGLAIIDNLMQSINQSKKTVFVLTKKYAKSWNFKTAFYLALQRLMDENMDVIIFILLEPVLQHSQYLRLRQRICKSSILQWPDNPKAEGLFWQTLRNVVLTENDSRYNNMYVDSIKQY
Method in brief: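 HEK 293 cells stably carrying the human TLR and a SEAP reporter, 4 × 10^4/well, grown 24 h. Then 24 h in Opti-MEM/0.5% FBS with test compound. Positive controls: poly(I:C) 0–10.9 μg/ml (TLR3), LPS 0–36.5 ng/ml (TLR4), FLA-BS 0–10 μg/ml (TLR5), R848 0–6 μg/ml (TLR7, TLR8). Supernatant heated 30 min at 65°C, then CSPD substrate added; luminescence read after 20 min.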

Raw 264.7 cells [1] = experiment: Quantitative RT-PCR of mRNA levels in Raw 264.7 macrophage cells; assay type: cell-based, mouse
Method in brief: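 RAW 264.7 cells, 1 × 10^6/well, grown 24 h, then given fresh RPMI 1640. Exposed to test compound, or 33 nM (50 ng/ml) Pam3CSK4, for 0, 2, 8 or 24 h. Cells washed in cold PBS and frozen. Total RNA extracted (RNeasy) for qRT-PCR. Fold change calculated by ΔΔCt versus DMSO-treated cells, means ± SD.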

Raw 264.7 cells [2] = experiment: In vitro NO activation assay for Raw 264.7 cells; assay type: cell-based, mouse; details: Raw 264.7 cells, 24 hours
Method in brief: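 RAW 264.7 cells, 80,000/well, grown 24 h. Non-adherent cells removed; medium changed to unsupplemented RPMI 1640. Treated 24 h with test compound, or 66 nM (100 ng/ml) Pam3CSK4 as control. Supernatant reacted 15 min in the dark with 2,3-diaminonaphthalene in HCl, quenched with NaOH. Fluorescence read at ex 365/em 450 nm; nitrite calculated from a standard curve.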

competition with Biotin-Pam3 binding to TLR1/2 (human TLR1/2): can compete | TLR1/2 heterodimer formation (hTLR1 and hTLR2): Heterodimer formation was detected | activation of SEAP signaling, TLR8 (human TLR8): not in other TLR-overexpressing cells
SMILES: CNc1ccc([N+](=O)[O-])cc1-n1cnc(-c2ccc(C(F)(F)F)cc2)c1 [CU-T12-9, N-methyl-4-nitro-2-(4-(4-(trifluoromethyl)phenyl)-1H-imidazol-1-yl)aniline]
cytotoxicity (HEK-Blue hTLR2 cells): negligible cytotoxicity | TLR1 mRNA (Raw 264.7 cells [1]; 1 μM CU-T12-9, 24 hours): potently increased | time of highest TLR2 mRNA expression (Raw 264.7 cells [1]; 1 μM CU-T12-9 or 33 nM (50 ng/ml) Pam3CSK4, measured at 2, 8, 24 hours): 2 h | IL-10 mRNA (Raw 264.7 cells [1]; 2 hours, decreased over time): up-regulated | TNF mRNA expression (Raw 264.7 cells [1]; over time, maximal expression after 8 hours): increased | iNOS mRNA expression (Raw 264.7 cells [1]; over time, peaked at 24 hours): increased | NO production (Raw 264.7 cells [2]): efficiently triggered NO production
